# Ec RNAP inh = Escherichia coli RNA polymerase inhibition. inhibition, %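 (tested at 10 µM)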. E. coli RNA polymerase, fluorescence transcription assay. 62,000 tested, 0.2% active. AID 559; in the data active = inhibition above about 20%;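 note: 0% = enzyme without compound and 100% = no enzyme blank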
# BAP1 inh = blocks human BAP1 ubiquitin-AMC hydrolysis. recombinant BAP1, Ub-AMC hydrolysis fluorescence kinetic; hits give low values. AID 436. Q92560. activity remaining (% of control), % at 20 µM. 72,000 tested, 0.48% active;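 active = activity remaining at or below 50% of control, provided the compound also passes the data quality filters; inactive = the rest, including low values that fail the filters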;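 note: 100% = DMSO wells rate and 0% = substrate alone blank rate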
# SF1 activator = activates the human nuclear receptor SF-1. Q13285. CHO-K1 Gal4-SF-1 LBD luciferase reporter; % increase over DMSO SF-1-specific signal. activation, % at 10 µM. 65,000 tested, 1.9% active;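 active = activation above the mean activation of all tested compounds plus 3 SD, cut at about 50% in these data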
#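 Test system: CHO-K1 cells with Gal4–hSF-1 LBD chimera plus Gal4-driven luciferase; Input: 4,000 cells/well; Compound: 10 µM only; Times: 20 h compound treatment, 37 °C; Measured by: steady-glow luciferase luminescence, read after 15 min reagent incubation; Measure: percent activation versus DMSO; Control set: DMSO and mock-transfected background; Replicates: one test per compound.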
# RORa activator = activators of human nuclear receptor RORA | P35398 | CHO-K1 Gal4-RORA LBD luciferase reporter, luminescence; percent increase over mock-subtracted basal signal | 65,000 tested, 1.5% active | AID 560 | activation, % at 10 µM;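 active = activation above the mean of all tested compounds plus 3 SD, cut at about 49% in these data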;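 note: 0% = DMSO-treated RORA cells and 100% = added signal equal to DMSO minus mock-transfected cells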
# JNK3 inh = JNK3 (human) kinase inhibition; 60,000 tested, 0.61% active; P53779; AID 746; purified JNK3 kinase activity, HTS; inhibition, % at 8 µM; in the data active = inhibition above about 17%;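 note: 0% = DMSO and 100% = reference inhibitor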
# * marks the source's active call; other numbers are inactive results; x = no result shown. Rows were chosen to be rich in hits. Some 3.2% of all compounds tested hit in one or more screens of this group.
SMILES,Ec RNAP inh,BAP1 inh,SF1 activator,RORa activator,JNK3 inh
CCCc1cc(C(=O)NC2CCCCC2)no1,7,96,54*,46,-2
C/C(N)=C(/C#N)C(=O)CSc1ccc2c(c1)OCCO2,7,110,58*,-2,5
Cc1ccc(C2NC(=O)c3ccccc3N2)s1 (stereo not drawn),1,124,89*,77*,8
CCC1S/C(=C(\C#N)C(N)=O)N(c2ccc(F)cc2)C1=O (stereo not drawn),9,92,-3,-11,31*
c1ccc(-c2csc3nnc(SCc4ccc5c(c4)OCCO5)n23)cc1,x,124,20,23,6
COc1ccc(-c2nc(-c3cccc(C)c3)no2)cc1OC,4,126,59*,61*,2
O=C(OCc1nc2ccccc2s1)C1CCN(C2=NS(=O)(=O)c3ccccc32)CC1,9,x,53*,26,7
CCCc1cc(C(N)=O)c(NC(=O)c2cc(C)on2)s1,1,63,32,17,1
Cc1ccc(OCC(=O)N2CCCCC2)c(Br)c1,8,111,57*,54*,-2
COCCn1c(C)cc(C(=O)COC(=O)C23CC4CC(CC(O)(C4)C2)C3)c1C,3,108,77*,13,-7
Cc1ccc(NC(=O)c2cc3n(n2)C(C(F)(F)F)CC(c2ccccc2)N3)cc1C (stereo not drawn),x,76,x,x,x
COCCn1c(C)cc(C(=O)COC(=O)c2cc3c(s2)CCC3)c1C,2,x,2,-16,-4
CCOc1ccc2nc(N3CCC(C(=O)N4CCN(c5ncccn5)CC4)CC3)sc2c1,0,97,18,70*,-2
COc1cc(CC(=O)N2CCc3ccccc32)cc(OC)c1OC,4,116,7,-6,11
O=C(c1ccc2c(c1)OCCO2)c1ccccc1Cl,x,125,x,x,x
Cc1ccc2c(c1)C(N1CCCC1=O)CC(c1ccco1)N2 (stereo not drawn),10,96,58*,52*,-7
O=C(O)CSc1ccc2ccccc2n1,11,90,-9,0,18*
CC(=O)Oc1ccc2cc(-c3nc4ccccc4n3C)c(=O)oc2c1,-74,861,65*,76*,4
COc1ccc(OC)c2[nH]c(=O)c(CCNC(=O)C(C)C)cc12,4,93,-7,-25,-3
CCOc1ccc(NC(=O)c2ccccc2OC)cc1,-3,84,73*,49*,0
Cc1ccc(NC(=O)NC2CCCCC2)cc1Cl,11,81,74*,106*,-4
O=c1[nH]c(SCc2cc(=O)n3ccccc3n2)nc2c1CCC2,2,94,14,-12,-1
CCOC(=O)N1CCN(C(=O)CSCC(=O)Nc2nc(-c3ccc4c(c3)OCO4)cs2)CC1,-2,95,40,39,-4
Cc1csc(NC(=O)c2c(O)c3cccc4c3n(c2=O)CCC4)n1,4,109,9,-5,-1
CCOC(=O)N1CCN(c2ccc(C(=O)c3ccccc3)cc2F)CC1,3,75,36,58*,-4
SMILES,Ec RNAP inh,BAP1 inh,SF1 activator,RORa activator,JNK3 inh
CCN(CC)C(=O)Cn1cnc2ccccc2c1=O,1,156,-17,-8,1
c1ccc2oc(CCc3nc4ccccc4o3)nc2c1,4,100,35,45,-1
COCCNC(=O)c1cc(-c2ccccc2OC)on1,0,96,71*,52*,7
Cc1cc(OCC(=O)N2CCCC2)cc(C)c1Cl,9,132,-10,-13,-1
O=C(Nc1ccccc1)c1cnc[nH]1,3,97,57*,28,1
O=C(CN1CCCCC1)Nc1ccccc1NC(=O)CN1CCCCC1,9,54,-3,7,-3
Cc1ccccc1-c1n[nH]c(=S)o1,-7,x,8,-7,27*
c1csc(-c2nc3nc4ccccc4nc3n2Cc2ccc3c(c2)OCO3)c1,6,80,63*,43,6
COc1cc(NC(=O)C(C)C)ccc1NC(=O)c1ccco1,2,100,54*,44,-13
CC1=C(C)CS(=O)N(S(=O)(=O)c2ccc(Cl)cc2)C1 (stereo not drawn),5,94,-34,-26,20*
Fc1cccc(NCc2cn3ccccc3n2)c1,-9,81,72*,45,-1
CN(C)c1ccccc1C(=O)c1ccccc1N(C)C,13,90,78*,79*,-1
Cn1c(=O)c2c(nc(NCc3ccc4c(c3)OCO4)n2C)n(C)c1=O,-8,120,13,0,-7
COc1ccc2c(c1)[nH]c1c(=O)n(CC3CCCO3)cnc12 (stereo not drawn),8,68,51*,17,10
Fc1cccc(Cl)c1Cn1nnc(-c2ccc3c(c2)OCO3)n1,9,74,70*,56*,0
CC1CCCN(C(=O)CSCC(=O)Nc2nc(-c3cccs3)cs2)C1 (stereo not drawn),8,97,39,8,-3
c1coc(Cn2c(SCc3nc4ccccc4[nH]3)nnc2-c2cccs2)c1,9,x,30,2,x
O=C(COn1nnc2ccc(C(F)(F)F)cc21)Nc1nnc(-c2ccccc2)o1,7,99,-4,-5,-1
Cc1cccc(C)c1OCc1nnc2c3cnn(C)c3ncn12,8,59,-8,-16,x
Cc1ccc2[nH]c(=O)c(COC(=O)C3CCCO3)cc2c1 (stereo not drawn),6,80,-5,-28,3
CCCc1noc(-c2ccc(-c3ccccc3)cc2)n1,-1,95,55*,57*,5
Cc1cc(C)cc(-c2nc(-c3ccncc3)no2)c1,3,100,90*,42,-12
CCn1c(SCC(=O)Nc2nc(C)c(C)s2)nnc1-c1cccnc1,4,104,-2,-20,x
COc1cccc(-c2cc(C(=O)N3CCN(C(c4ccccc4)c4ccccc4)CC3)no2)c1,5,50,3,-23,-6
COC(=O)c1[nH]c2ccc(Cl)cc2c1NC(=O)CCN1CCN(C2CCCCC2)CC1,3,134,-24,2,4
SMILES,Ec RNAP inh,BAP1 inh,SF1 activator,RORa activator,JNK3 inh
Cn1nnc(NC(=O)c2cccc(OCc3ccccc3)c2)n1,4,86,48,54*,5
COC(=O)c1sc(NC(=O)c2oc3ccccc3c2C)nc1C,12,155,58*,61*,-4
c1ccc(-c2noc(-c3cccc4ccccc34)n2)cc1,5,x,65*,61*,0
O=C(C1CCCN1C(=O)c1cccs1)N1CCc2ccccc21 (stereo not drawn),6,97,13,-7,1
COc1cc(C(=O)OCC(=O)c2cc(C)n(C)c2C)cc(NC(=O)c2ccco2)c1OC,2,x,-10,0,-3
COc1ccc(-c2noc(CSc3ccccc3)n2)cc1OC,8,104,68*,38,-3
CCC(=O)OC1CSc2nc3ccccc3n2C1 (stereo not drawn),12,96,10,-7,-1
Nc1nc(-c2ccccc2)cc(-c2ccccc2O)n1,-4,81,19,49*,35*
COc1ccc(NC(=O)c2cc(C(C)C)on2)c(OC)c1,2,93,50*,70*,-5
CCOc1ccccc1-c1nc(-c2ccc(C)nc2OC)no1,0,99,58*,36,x
Cc1ccc(-c2cc(-c3cccc(F)c3)n[nH]2)c(O)c1,9,79,53*,68*,-3
CC(=O)Nc1ccc(S(=O)(=O)Nc2nc(C)cc(-n3nc(C)cc3C)n2)cc1,6,92,-12,-5,5
CCN1CCN(Cc2ccc3c(c2)Cc2ccccc2-3)CC1,3,88,36,27,-1
CCOC(=O)c1c(NC(N)=O)sc(C)c1C,8,138,-17,14,5
